The text below walks through data of ChEMBL document CHEMBL3865787, “Combinatorial synthesis, in silico, molecular and biochemical studies of tetrazole-derived organic selenides with increased selectivity against hepatocellular carcinoma” (Eur J Med Chem, 2016).

Data set [1] is described as follows: Cytotoxicity against human HepG2 cells assessed as reduction in cell viability after 48 hrs by MTT assay. It counts as functional, cell-based. Conditions: HepG2, 48 h. The gist of the method:
(§1)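 Cells were grown in DMEM with 10% calf serum and seeded at 50,000 cells/mL. They grew 2 days at 37 °C, 10% CO2, then took serial compound dilutions for 48 h. MTT (final 0.5 mg/mL) ran 2 h; formazan was washed, dissolved in DMSO and read at 590 nm. IC50 was taken from dose-response curves as the mean of two parallel experiments. 5-FU was the positive control. TI = IC50 WI-38/IC50 HepG2.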
On the technique in general: Formazan colour is commonly taken as a measure of viable cells.

The nature of data set [2]: Downregulation of Ki67 expression in human HepG2 cells at IC50 after 48 hrs by ELISA. It counts as functional, cell-based. The method, boiled down:
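They were detached with trypsin and lysed by four rounds of ultrasonication before Ki-67 measurement. Comparison was with untreated cells; mean ± SD, ANOVA with LSD/Dunnett post hoc.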

Data set [3] is described as follows: Downregulation of Bcl2 expression in human HepG2 cells at IC50 after 48 hrs by ELISA. It counts as functional, cell-based. The method, boiled down: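 For ELISA, lysates had biotin conjugate 2 h at 25 °C, then streptavidin-HRP 1 h at 25 °C, read at 450 nm. Comparison was with untreated cells; mean ± SD, ANOVA with LSD/Dunnett post hoc.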
In general terms: An ELISA detects its analyte on a solid surface through an enzyme-linked reagent.

Data set [4] is described as follows: Therapeutic index, ratio of IC50 for human WI38 cells to IC50 for human HepG2 cells. Conditions: WI38 cells and HepG2 cells, read-out: Ratio IC50. It counts as cell-based. The method, boiled down: as §1
A short description of data set [5]: Pro-oxidant activity as bleomycin-Fe2+ induced calf thymus DNA damage measured as absorbance at 2 mM after 1 hr by thiobarbituric acid-based assay. Also on record: unit not given here. It counts as ADME. Conditions: cattle, 2000 µM. The method, boiled down: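 The mix held calf thymus DNA 0.5 mg/mL, bleomycin sulfate 0.05 mg/mL, MgCl2 5 mM, FeCl3 50 mM and sample 2 mM. Ascorbic acid was the positive control. Capped tubes were heated at 80 °C for 30 min, ice-cooled, shaken and centrifuged. DNA damage was read as the increase in absorbance at 532 nm. Means of 3 replicates.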

A short description of data set [6]: Glutathione peroxidase-like activity assessed as decrease in H2O2 reduction at 41 uM preincubated with compound followed by H2O2 addition after 3 mins by spectrophotometry based NADPH-reductase coupled assay relative to ebselen. The gist of the method: (§2)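 Buffer: 50 mM phosphate with 0.1% Triton X-100, plus NADPH reagent (24 µmol glutathione, 12 U glutathione reductase, 4.8 µmol NADPH). Compound was at 41 µM and the reaction was started with 0.8 mM H2O2. A340 was followed for 3 min, giving ΔA/min. Rates were corrected for background H2O2/GSH reaction, and for compound absorbance where colored. Ebselen (41 µM) served as reference.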

Data set [7] can be described thus: Antioxidant activity assessed as DPPH radical scavenging activity at 1 uM after 30 mins in absence of light by spectrophotometric analysis relative to ascorbic acid. Format: functional. The gist of the method:
(§3)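 Compounds were dissolved in methanol at 1 µM, and 200 µL was added to 0.4 mL of 0.1 mM DPPH in methanol. Mixtures stood 30 min in the dark and were read at 517 nm against a blank (no DPPH). The negative control used methanol in place of compound. I% = (Ablank − Asample)/Ablank × 100. Ascorbic acid was the reference. Means of 3 replicates.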

Data set [8] is described as follows: Cytotoxicity against human WI38 cells assessed as reduction in cell viability after 48 hrs by MTT assay. It counts as toxicity, cell-based, WI-38. The gist of the method: as §1
Data set [9] can be described thus: Upregulation of caspase-8 expression in human HepG2 cells at IC50 after 48 hrs by ELISA. Format: functional, cell-based. The method, boiled down:
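Cells were trypsinized and lysed by liquid-nitrogen freeze–thaw. Lysates were incubated with HRP-conjugated anti-caspase-8 antibody for 30 min at 37 °C, with ELISA read-out at 450 nm. Levels were compared against untreated cells; mean ± SD, ANOVA with LSD/Dunnett post hoc.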

The nature of data set [10]: Glutathione peroxidase-like activity assessed as decrease in H2O2 reduction at 41 uM preincubated with compound followed by H2O2 addition after 3 mins by spectrophotometry based NADPH-reductase coupled assay. The method, boiled down:
as §2

The nature of data set [11]: Antioxidant activity assessed as DPPH radical scavenging activity at 1 uM after 30 mins in absence of light by spectrophotometric analysis. It counts as functional. The method, boiled down:
as §3

Data set [12] in a line: Cytotoxicity against human MCF7 cells assessed as reduction in cell viability after 48 hrs by MTT assay. It counts as functional, cell-based. Conditions: MCF7, 48 h. The method, boiled down:
as §1

pIC50: −log10 of the molar value. Calls of active or inactive are those of the source. The calls are words filed in the database; no cut-off is given here.

For `CC1=C([Se]c2ccc(NC(c3ccc(C)cc3)c3nnnn3C(C)(C)C)cc2)C(=O)c2ccccc2C1=O` (configuration not stated), the figures for the pIC50 in [1] and in [12] were 4.33 and not above 4.00, respectively. Further, the result in [2], in data set [3], in [9] and in data set [10] was Active. In addition, the selectivity ratio in data set [4] worked out at 0.8. Also, the Activity in [5] turned out to be 90; in [11] it was 93%. Also, the results for the fold change (FC) in data set [6] and in data set [7] were less than 5 and 1, respectively. In addition, the 50% inhibitory concentration (IC50) at 48 h in data set [8] was determined as 36 µM.

As usually defined, the pIC50 is −log10 of the IC50, conventionally taken in molar units. One may read the IC50 as the concentration needed to halve the response being measured.
